Reference: ChEMBL document CHEMBL3600347, “Syntheses and in Vitro Antiplasmodial Activity of Aminoalkylated Chalcones and Analogues” (J Nat Prod, 2015)
Values belong to the compound of their own block, whether it stands above or below them.

Assays:
Plasmodium falciparum [1] = assay: Antiplasmodial activity chloroquinone-sensitive Plasmodium falciparum NF54 by parasite lactate dehydrogenase assay; assay type: functional, organism-based
Outline: (§1)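 Asexual erythrocytic P. falciparum stages kept in continuous culture (modified Trager–Jensen). Growth inhibition read by parasite lactate dehydrogenase assay (modified Makler). Samples run in triplicate on one or two separate occasions. IC50 from full dose–response curves by nonlinear curve fitting. Chloroquine served as internal standard to monitor conditions.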

Plasmodium falciparum [2] = assay: Antiplasmodial activity chloroquinone-resistant Plasmodium falciparum Dd2 by parasite lactate dehydrogenase assay; assay type: functional, organism-based
Outline: (§2)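 Asexual erythrocyte-stage P. falciparum kept in continuous culture by a modified Trager–Jensen method. Growth inhibition was read by a modified Makler parasite lactate dehydrogenase assay. Samples were run in triplicate on one or two separate occasions, with chloroquine as internal standard. IC50 was taken from full dose–response curves by nonlinear curve fitting.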

Plasmodium falciparum [3] = assay: Antiplasmodial activity chloroquinone-sensitive Plasmodium falciparum D10 by parasite lactate dehydrogenase assay; assay type: functional, organism-based; outline: as §1
[4] = Selectivity index, ratio of IC50 for CHO cells to IC50 for chloroquinone-sensitive Plasmodium falciparum D10; assay type: toxicity, cell-based; conditions: hamster; for selectivity ratio: CHO cells versus Plasmodium falciparum D10, read-out: Ratio IC50; for Ratio IC50: cho
Outline: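 Selectivity index computed as CHO-cell IC50 (MTT) divided by P. falciparum IC50 from the pLDH assay, for a representative subset of compounds.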

CHO = assay: Cytotoxicity against CHO cells by MTT assay; assay type: cell-based, Cricetulus griseus
Outline: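 Chinese hamster ovary cells; viability by MTT assay (modified Mosmann). Samples prepared as for antiplasmodial testing. Emetine reference in every experiment, started at 100 μg/mL and serially diluted 10-fold in complete medium to six concentrations, lowest 0.001 μg/mL. IC50 from dose–response curves.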

[5] = Selectivity index, ratio of IC50 for CHO cells to IC50 for chloroquinone-sensitive Plasmodium falciparum D10; conditions: hamster, CHO cells versus Plasmodium falciparum D10
Plasmodium falciparum [6] = assay: Resistance index, ratio of IC50 for chloroquinone-resistant Plasmodium falciparum Dd2 to IC50 for chloroquinone-sensitive Plasmodium falciparum D10; assay type: functional
Plasmodium falciparum [7] = assay: Antiplasmodial activity chloroquinone-resistant Plasmodium falciparum K1 by parasite lactate dehydrogenase assay; assay type: functional, organism-based; outline: as §2
Plasmodium falciparum [8] = assay: Resistance index, ratio of IC50 for […] to IC50 for chloroquinone-[…] Plasmodium falciparum K1; assay type: functional

IC50 (Plasmodium falciparum [1]; Plasmodium falciparum, NF54): > 5 µM
SMILES: c1ccc(CN2CCCCC2)cc1

SMILES: O=C(/C=C/c1ccc(CN2CCCCC2)c(O)c1)c1ccc(Br)cc1
IC50 (Plasmodium falciparum [2]): 0.21 µM | IC50 (Plasmodium falciparum [3]; Plasmodium falciparum, D10): 0.15 µM | selectivity ratio [4]: 50 | IC50 (CHO; Cricetulus griseus, CHO): 7.27 µM

IC50 (Plasmodium falciparum [3]; Plasmodium falciparum, D10): 2.81 µM
SMILES: COc1ccc(C(=O)/C=C/c2cc(CN3CCCCC3)c(O)c(OC)c2)cc1

IC50 (Plasmodium falciparum [1]): 0.18 µM
SMILES: CCc1ccc(CCCc2ccc(CN3CCCCC3)c(O)c2)cc1 [listing 1 of 2 here]
IC50 (CHO; Cricetulus griseus, CHO): 25.2 µM | selectivity ratio [5]: 138

IC50 (Plasmodium falciparum [1]): 0.06 µM
SMILES: CCc1ccc(CCCc2ccc(CN3CCCCC3)c(O)c2)cc1 [listing 2 of 2 here]

IC50 (Plasmodium falciparum [3]; Plasmodium falciparum, D10): > 3 µM
SMILES: Cc1ccc(C(=O)/C=C/c2ccc(CN3CCCCC3)c(O)c2)cc1

IC50 (Plasmodium falciparum [1]; Plasmodium falciparum, NF54): 0.09 µM
SMILES: CN(C)Cc1ccc(CCCc2ccccc2)cc1O

IC50 (Plasmodium falciparum [3]; Plasmodium falciparum, D10): 5.75 µM
SMILES: COc1ccc(C(=O)/C=C/c2ccc(CN3CCCC3)c(O)c2)cc1

SMILES: Cl.Oc1cc(CCCc2ccc(F)cc2)ccc1CN1CCCCC1
IC50 (Plasmodium falciparum [2]): 0.02 µM | IC50 (Plasmodium falciparum [3]): 0.03 µM | selectivity ratio [4]: 5830 | IC50 (CHO; Cricetulus griseus, CHO): 163 µM | Ratio IC50 (Plasmodium falciparum [6]): 0.79

IC50 (Plasmodium falciparum [1]; Plasmodium falciparum, NF54): > 4 µM
SMILES: NC(=O)c1ccc(CCCc2ccccc2)cc1

SMILES: CC[C@H]1CN2CCc3cc(OC)c(OC)cc3[C@@H]2C[C@@H]1C[C@H]1NCCc2cc(OC)c(OC)cc21 [EMETINE]
IC50 (CHO; Cricetulus griseus, CHO): 0.03 µM

SMILES: COc1ccc(CCCc2cc(O)c(CN3CCCCC3)cc2CN2CCCCC2)cc1
IC50 (Plasmodium falciparum [2]): 0.08 µM | IC50 (Plasmodium falciparum [3]; Plasmodium falciparum, D10): 0.06 µM | selectivity ratio [4]: 3510 | IC50 (CHO; Cricetulus griseus, CHO): 200 µM | Ratio IC50 (Plasmodium falciparum [6]): 1.47

IC50 (Plasmodium falciparum [3]; Plasmodium falciparum, D10): 11.3 µM
SMILES: COc1ccc(C(=O)/C=C/c2cccc(O)c2)cc1

IC50 (Plasmodium falciparum [1]; Plasmodium falciparum, NF54): 0.12 µM
SMILES: Oc1cc(CCc2ccccc2)ccc1CN1CCCCC1

SMILES: Oc1ccc(CCCc2ccc(C(F)(F)F)cc2)cc1CN1CCCCC1 [listing 1 of 2 here]
IC50 (Plasmodium falciparum [2]): 0.03 µM | IC50 (Plasmodium falciparum [3]; Plasmodium falciparum, D10): 0.01 µM | Ratio IC50 (Plasmodium falciparum [6]): 5.8

IC50 (Plasmodium falciparum [1]; Plasmodium falciparum, NF54): > 3 µM
SMILES: CC(C)Nc1ccc(CCCc2cccc(O)c2)cc1

SMILES: Cc1ccc(CCCc2ccc(CN3CCCCC3)c(O)c2)cc1
IC50 (Plasmodium falciparum [2]): 0.27 µM | IC50 (Plasmodium falciparum [3]; Plasmodium falciparum, D10): 0.09 µM | selectivity ratio [4]: 56 | IC50 (CHO; Cricetulus griseus, CHO): 4.95 µM | Ratio IC50 (Plasmodium falciparum [6]): 3.06

IC50 (Plasmodium falciparum [1]; Plasmodium falciparum, NF54): 0.08 µM
SMILES: Oc1cc(CCCc2ccc(-c3ccccc3)cc2)ccc1CN1CCCCC1

IC50 (Plasmodium falciparum [3]; Plasmodium falciparum, D10): 15.7 µM
SMILES: O=C(/C=C/c1cccc(O)c1)c1ccccc1 [3-HYDROXY CHALCONE]

IC50 (Plasmodium falciparum [3]; Plasmodium falciparum, D10): 3.77 µM
SMILES: COc1ccc(C(=O)/C=C/c2ccc(O)c(CN3CCN(C)CC3)c2)cc1

IC50 (Plasmodium falciparum [1]; Plasmodium falciparum, NF54): 0.04 µM
SMILES: Oc1cc(CCCc2ccc3ccccc3c2)ccc1CN1CCCCC1

IC50 (Plasmodium falciparum [1]; Plasmodium falciparum, NF54): 0.26 µM
SMILES: O=C(CCc1ccc(CN2CCCCC2)c(O)c1)c1ccc(F)cc1

IC50 (Plasmodium falciparum [1]; Plasmodium falciparum, NF54): 0.04 µM
SMILES: Oc1cc(CCCc2ccccc2)ccc1CN1CCCC1

SMILES: Oc1ccc(CCCc2ccc(C(F)(F)F)cc2)cc1CN1CCCCC1 [listing 2 of 2 here]
IC50 (Plasmodium falciparum [1]; Plasmodium falciparum, NF54): 0.28 µM

IC50 (Plasmodium falciparum [3]; Plasmodium falciparum, D10): > 3 µM
SMILES: O=C(CCc1ccc(CN2CCCCC2)c(O)c1)c1ccc[nH]1

IC50 (Plasmodium falciparum [1]; Plasmodium falciparum, NF54): 0.18 µM
SMILES: CC(C)Nc1ccc(CCCc2ccc(CN3CCCCC3)c(O)c2)cc1

SMILES: COc1ccc(CCCc2ccc(CN3CCCCC3)c(O)c2)cc1.Cl
IC50 (Plasmodium falciparum [2]): 0.07 µM | IC50 (Plasmodium falciparum [3]): 0.07 µM | Ratio IC50 [4]: 3063 | IC50 (CHO; cho): 211 µM | Ratio IC50 (Plasmodium falciparum [6]): 1

IC50 (Plasmodium falciparum [3]; Plasmodium falciparum, D10): 4.9 µM
SMILES: COc1ccc(C(=O)/C=C/c2ccc(CN3CCOCC3)c(O)c2)cc1

IC50 (Plasmodium falciparum [3]; Plasmodium falciparum, D10): > 3 µM
SMILES: COc1ccc(C(=O)/C=C/c2ccc(O)c(CN(C)C)c2)cc1

IC50 (Plasmodium falciparum [3]; Plasmodium falciparum, D10): 0.83 µM
SMILES: COc1ccc(C(=O)/C=C/c2ccc(CN3CCCCC3)c(O)c2)cc1
selectivity ratio [4]: 237 | IC50 (CHO; Cricetulus griseus, CHO): 197 µM

IC50 (Plasmodium falciparum [1]; Plasmodium falciparum, NF54): 2.81 µM
SMILES: Oc1cc(CCCc2ccccc2)ccc1CN1CCNCC1

IC50 (Plasmodium falciparum [3]; Plasmodium falciparum, D10): 2.74 µM
SMILES: CCN1CCN(Cc2ccc(/C=C/C(=O)c3ccc(OC)cc3)cc2O)CC1

SMILES: O=C(/C=C/c1ccc(O)c(CN2CCCCC2)c1)c1ccc(C(F)(F)F)cc1
IC50 (Plasmodium falciparum [2]): 0.2 µM | IC50 (Plasmodium falciparum [3]; Plasmodium falciparum, D10): 0.17 µM | selectivity ratio [4]: 49 | IC50 (CHO; Cricetulus griseus, CHO): 8.22 µM

IC50 (Plasmodium falciparum [1]; Plasmodium falciparum, NF54): 0.79 µM
SMILES: CN1CCN(Cc2ccc(CCCc3ccccc3)cc2O)CC1

IC50 (Plasmodium falciparum [1]; Plasmodium falciparum, NF54): 0.06 µM
SMILES: Oc1cc(CCCc2ccc(CCCc3ccc(CN4CCCCC4)c(O)c3)cc2)ccc1CN1CCCCC1

SMILES: COc1ccc(CCCc2ccc(CN3CCCCC3)c(O)c2)cc1
IC50 (Plasmodium falciparum [3]): 0.21 µM | Ratio IC50 [4]: 332 | IC50 (CHO; cho): 69.8 µM

SMILES: Oc1cc(CCCc2ccc(F)cc2)ccc1CN1CCCCC1
IC50 (Plasmodium falciparum [3]): 0.07 µM

IC50 (Plasmodium falciparum [1]; Plasmodium falciparum, NF54): 0.75 µM
SMILES: Oc1cc(CCCc2ccccc2)ccc1CN1CCOCC1

IC50 (Plasmodium falciparum [1]; Plasmodium falciparum, NF54): > 5 µM
SMILES: Oc1ccccc1CN1CCCCC1

IC50 (Plasmodium falciparum [1]; Plasmodium falciparum, NF54): 1.71 µM
SMILES: CC(=O)CCc1ccc(CN2CCCCC2)c(O)c1

IC50 (Plasmodium falciparum [3]; Plasmodium falciparum, D10): 2.52 µM
SMILES: COc1ccc(C(=O)/C=C/c2ccc(CN(C)C)c(O)c2)cc1

SMILES: CCc1ccc(C(=O)/C=C/c2ccc(CN3CCCCC3)c(O)c2)cc1
IC50 (Plasmodium falciparum [2]): 0.21 µM | IC50 (Plasmodium falciparum [3]; Plasmodium falciparum, D10): 0.14 µM | IC50 (CHO; Cricetulus griseus, CHO): 6.59 µM | selectivity ratio [5]: 47

IC50 (Plasmodium falciparum [3]; Plasmodium falciparum, D10): 6.54 µM
SMILES: O=C(/C=C/c1ccc(CN2CCCC2)c(O)c1)c1ccccc1

SMILES: Oc1cc(CCCc2ccccc2)ccc1CN1CCCCC1
IC50 (Plasmodium falciparum [1]; Plasmodium falciparum, NF54): 0.14 µM

SMILES: Cl.Oc1cc(CCCc2ccccc2)ccc1CN1CCCCC1
IC50 (Plasmodium falciparum [2]): 0.03 µM | IC50 (Plasmodium falciparum [3]; Plasmodium falciparum, D10): 0.02 µM | selectivity ratio [4]: 7030 | IC50 (CHO; Cricetulus griseus, CHO): 162 µM | Ratio IC50 (Plasmodium falciparum [6]): 1.35

SMILES: O=C(CCc1ccc(CN2CCCCC2)c(O)c1)c1cccs1
IC50 (Plasmodium falciparum [2]): 0.27 µM | IC50 (Plasmodium falciparum [3]; Plasmodium falciparum, D10): 0.19 µM | selectivity ratio [4]: 895 | IC50 (CHO; Cricetulus griseus, CHO): 168 µM

IC50 (Plasmodium falciparum [1]; Plasmodium falciparum, NF54): 0.06 µM
SMILES: Oc1ccc(CCCc2ccccc2)cc1CN1CCCCC1

IC50 (Plasmodium falciparum [3]; Plasmodium falciparum, D10): > 30 µM
SMILES: COc1ccc(CCCc2cccc(O)c2)cc1

IC50 (Plasmodium falciparum [1]; Plasmodium falciparum, NF54): 0.41 µM
SMILES: CCN1CCN(Cc2ccc(CCCc3ccccc3)cc2O)CC1

IC50 (Plasmodium falciparum [1]; Plasmodium falciparum, NF54): 1.04 µM
SMILES: CCc1ccc(CN2CCCCC2)c(O)c1

IC50 (Plasmodium falciparum [3]; Plasmodium falciparum, D10): 2.73 µM
SMILES: O=C(/C=C/c1ccc(CN2CCCCC2)c(O)c1)c1cccs1

IC50 (Plasmodium falciparum [3]; Plasmodium falciparum, D10): 2.42 µM
SMILES: O=C(/C=C/c1ccc(CN2CCCCC2)c(O)c1)c1ccc[nH]1

IC50 (Plasmodium falciparum [3]; Plasmodium falciparum, D10): 1.37 µM
SMILES: O=C(/C=C/c1ccc(CN2CCCCC2)c(O)c1)c1ccccn1

SMILES: O=C(/C=C/c1ccc(CN2CCCCC2)c(O)c1)c1ccc(F)cc1
IC50 (Plasmodium falciparum [2]): 0.71 µM | IC50 (Plasmodium falciparum [3]; Plasmodium falciparum, D10): 0.1 µM | selectivity ratio [4]: 796 | IC50 (CHO; Cricetulus griseus, CHO): 77.2 µM

SMILES: Oc1cc(CCCc2cccs2)ccc1CN1CCCCC1
IC50 (Plasmodium falciparum [7]): 0.02 µM | Ratio IC50 (Plasmodium falciparum [8]): 0.48 | IC50 (Plasmodium falciparum [1]; Plasmodium falciparum, NF54): 0.05 µM

IC50 (Plasmodium falciparum [1]; Plasmodium falciparum, NF54): > 2 µM
SMILES: Cc1ccc(S(=O)(=O)Oc2cc(CCCc3ccc(F)cc3)ccc2CN2CCCCC2)cc1
